Source: ChEMBL document CHEMBL1817572, “New, potent, selective, and short-acting peptidic V1a receptor agonists” (J Med Chem, 2011)
Numbered stars: 1 amine (or outer) side, 2 acyl side, 3 side chain; on linkers, the order of the positions; unused ones are H or OH. Bridge positions count the residues as written; N and C are the ends. Square brackets hold non-standard residues; d marks the D form. Peptide text beside a SMILES is read from it. * marks the point of attachment. Orn(Me) = CN(CCC[C@H](N[*:1])C(=O)[*:2])[*:3]; Ala(cPent) = N[C@@H](CC1CCCC1)C(=O)O; 3Thi = N[C@@H](Cc1ccsc1)C(=O)O; NH(3-hydroxypropyl) = OCCCN*; Orn = NCCC[C@H](N)C(=O)O; Dab = NCC[C@H](N)C(=O)O

Assays:
[1] = molecular target: Vasopressin V1a/V2 (Homo sapiens) (UniProt P30518+P37288); assay: Selectivity ratio of EC50 for human vasopressin V2 receptor to EC50 for human vasopressin V1a receptor
Vasopressin V2 receptor [2] = molecular target: T1, Vasopressin V2 receptor (Homo sapiens, UniProt P30518); assay: Agonist activity at recombinant human vasopressin V2 receptor expressed in HEK293 cells by luciferase reporter gene assay; format: functional, cell-based
Oxytocin receptor = molecular target: T2, Oxytocin receptor (Homo sapiens, UniProt P30559); assay: Agonist activity at human OT receptor expressed in CHO-K1 cells by luciferase reporter gene assay; format: functional, cell-based
T2 sequence (P30559 whole entry): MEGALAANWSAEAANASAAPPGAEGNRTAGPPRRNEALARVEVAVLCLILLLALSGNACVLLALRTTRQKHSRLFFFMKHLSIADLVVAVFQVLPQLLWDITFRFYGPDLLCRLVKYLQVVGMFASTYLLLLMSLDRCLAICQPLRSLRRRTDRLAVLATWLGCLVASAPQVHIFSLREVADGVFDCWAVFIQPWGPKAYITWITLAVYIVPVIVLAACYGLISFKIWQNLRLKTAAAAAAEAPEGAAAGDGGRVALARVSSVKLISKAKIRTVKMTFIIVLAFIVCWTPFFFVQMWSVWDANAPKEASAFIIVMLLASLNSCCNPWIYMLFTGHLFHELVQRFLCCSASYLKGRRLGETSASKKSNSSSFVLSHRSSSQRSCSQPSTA

Vasopressin V1b receptor = molecular target: T3, Vasopressin V1b receptor (Homo sapiens, UniProt P47901); assay: Agonist activity at recombinant human vasopressin V1b receptor expressed in Flp-In-293 cells by luciferase reporter gene assay; format: functional, cell-based
T3 sequence (P47901 whole entry): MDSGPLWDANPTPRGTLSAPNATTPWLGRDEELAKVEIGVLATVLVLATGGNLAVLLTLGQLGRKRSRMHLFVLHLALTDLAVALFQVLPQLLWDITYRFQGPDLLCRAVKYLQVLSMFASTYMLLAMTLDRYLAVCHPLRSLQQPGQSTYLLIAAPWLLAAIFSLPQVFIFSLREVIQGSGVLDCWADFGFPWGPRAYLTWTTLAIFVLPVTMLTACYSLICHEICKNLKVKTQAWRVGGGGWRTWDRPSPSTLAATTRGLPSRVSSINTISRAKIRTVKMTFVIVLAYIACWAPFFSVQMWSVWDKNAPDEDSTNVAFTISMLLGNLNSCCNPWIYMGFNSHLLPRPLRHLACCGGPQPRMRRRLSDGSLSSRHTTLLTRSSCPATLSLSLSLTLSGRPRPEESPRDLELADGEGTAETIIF
Summary of the method: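 Reporter gene assays in HEK293 cells transiently cotransfected with V1a (human or rat) or human V2 receptor vector plus NFAT-luciferase (V1a) or CRE-luciferase (V2) reporter; V1b in Flp-In-293 stably expressing receptor, OT in CHO-K1 stably expressing receptor, both transiently transfected with NFAT-luciferase. Two days post-transfection, peptides added for 5 h at 37 °C, lysis with luciferin, luminescence read.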

[3] = molecular target: T4, Vasopressin V1b receptor (Homo sapiens) (UniProt P47901); assay: Partial agonist activity at recombinant human vasopressin V1b receptor expressed in Flp-In-293 cells by luciferase reporter gene assay; format: functional, cell-based
T4 sequence (whole entry): T3 sequence (P47901 whole entry)
Summary of the method: (§1)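 Same luciferase reporter systems (OT in stable CHO-K1, V1b in stable Flp-In-293, each with transient NFAT-luciferase; V1a in HEK293 with NFAT-luciferase, V2 in HEK293 with CRE-luciferase). Peptides added for 5 h at 37 °C two days post-transfection, luminescence read. Partial agonism means efficacy <70%.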

[4] = molecular target: T5, Oxytocin receptor (Homo sapiens) (UniProt P30559); assay: Partial agonist activity at human OT receptor expressed in CHO-K1 cells by luciferase reporter gene assay; format: functional, cell-based; summary of the method: as §1
T5 sequence (whole entry): T2 sequence (P30559 whole entry)

Homo sapiens [5] = species: Homo sapiens; assay: Selectivity ratio of EC50 for human oxytocin receptor to EC50 for human vasopressin V1a receptor
Homo sapiens [6] = species: Homo sapiens; assay: Selectivity ratio of EC50 for human vasopressin V1b receptor to EC50 for human vasopressin V1a receptor
Vasopressin V1a receptor [7] = molecular target: T6, Vasopressin V1a receptor (Homo sapiens, UniProt P37288); assay: Agonist activity at recombinant human vasopressin V1a receptor expressed in HEK293 cells by luciferase reporter gene assay; format: functional, cell-based; settings: read-out: EC50
Target sequence in this assay (P37288 whole entry): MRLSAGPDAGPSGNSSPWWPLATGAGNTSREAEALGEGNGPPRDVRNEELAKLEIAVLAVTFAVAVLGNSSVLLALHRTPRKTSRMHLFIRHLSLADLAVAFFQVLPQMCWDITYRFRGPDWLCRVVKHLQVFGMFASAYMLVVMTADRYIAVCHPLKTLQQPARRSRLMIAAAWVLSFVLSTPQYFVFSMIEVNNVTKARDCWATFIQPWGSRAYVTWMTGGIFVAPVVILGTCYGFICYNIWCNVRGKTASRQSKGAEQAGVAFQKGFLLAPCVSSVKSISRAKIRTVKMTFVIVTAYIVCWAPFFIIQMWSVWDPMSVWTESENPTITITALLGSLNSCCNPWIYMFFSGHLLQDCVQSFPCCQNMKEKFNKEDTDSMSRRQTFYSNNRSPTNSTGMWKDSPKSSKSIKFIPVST

Rattus norvegicus [8] = assay: Vasoconstriction in Wistar rat assessed as decay in vasopressive duration of action at 0.3 nmol/kg, iv bolus measured over 10 sec interval; format: functional; set-up: unit not given here
Vasopressin V1a receptor [9] = molecular target: Vasopressin V1a receptor (Rattus norvegicus, UniProt P30560); assay: Agonist activity at recombinant rat vasopressin V1a receptor expressed in HEK293 cells by luciferase reporter gene assay; format: functional, cell-based; settings: read-out: EC50
Rattus norvegicus [10] = assay: Vasoconstriction in Wistar rat assessed as assessed as decay in vasopressive duration of action at 3 nmol/kg, iv bolus measured over 10 sec interval; format: functional
Summary of the method: (§2)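 Fasted male Wistar rats (206–340 g) under isoflurane, then thiobutabarbital 150 mg/kg ip, ventilated, 37–38 °C, with carotid pressure and jugular dosing. Dibenamine 1.8 mg/rat iv pretreatment. Sequence: iv boluses (0.5 mL/kg) of heparinized vehicle, then two reference doses of 0.1 nmol/kg, then two test doses; one matches the reference diastolic pressure rise. Relative duration = reference decay rate / test decay rate; mean ± SEM.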

Vasopressin V2 receptor [11] = molecular target: T1, Vasopressin V2 receptor; assay: Partial agonist activity at recombinant human vasopressin V2 receptor expressed in HEK293 cells by luciferase reporter gene assay; format: functional, cell-based; summary of the method: as §1
Rattus norvegicus [12] = assay: Vasoconstriction in Wistar rat assessed as assessed as decay in vasopressive duration of action at 2 nmol/kg, iv bolus measured over 10 sec interval; format: functional; summary of the method: as §2
Vasopressin V1a receptor [13] = molecular target: T6, Vasopressin V1a receptor; assay: Partial agonist activity at recombinant human vasopressin V1a receptor expressed in HEK293 cells by luciferase reporter gene assay; format: functional, cell-based; summary of the method: as §1
Target sequence in this assay (P37288 whole entry, looked up): as the sequence (P37288 whole entry) above

Sequence of Vasopressin V1a receptor (Rattus norvegicus, UniProt P30560) (P30560 whole entry): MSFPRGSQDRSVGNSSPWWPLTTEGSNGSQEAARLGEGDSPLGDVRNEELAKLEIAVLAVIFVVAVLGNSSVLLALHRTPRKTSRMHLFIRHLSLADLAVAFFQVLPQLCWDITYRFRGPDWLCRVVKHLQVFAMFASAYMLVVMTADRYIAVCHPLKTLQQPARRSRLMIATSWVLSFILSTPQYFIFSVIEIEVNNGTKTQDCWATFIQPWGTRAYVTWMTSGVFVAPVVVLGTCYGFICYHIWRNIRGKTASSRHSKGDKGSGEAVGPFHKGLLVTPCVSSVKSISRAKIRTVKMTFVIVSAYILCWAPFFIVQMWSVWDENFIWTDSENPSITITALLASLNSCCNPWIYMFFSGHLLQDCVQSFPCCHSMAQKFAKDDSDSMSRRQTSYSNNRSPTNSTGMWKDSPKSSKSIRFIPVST
T1 sequence (P30518 whole entry): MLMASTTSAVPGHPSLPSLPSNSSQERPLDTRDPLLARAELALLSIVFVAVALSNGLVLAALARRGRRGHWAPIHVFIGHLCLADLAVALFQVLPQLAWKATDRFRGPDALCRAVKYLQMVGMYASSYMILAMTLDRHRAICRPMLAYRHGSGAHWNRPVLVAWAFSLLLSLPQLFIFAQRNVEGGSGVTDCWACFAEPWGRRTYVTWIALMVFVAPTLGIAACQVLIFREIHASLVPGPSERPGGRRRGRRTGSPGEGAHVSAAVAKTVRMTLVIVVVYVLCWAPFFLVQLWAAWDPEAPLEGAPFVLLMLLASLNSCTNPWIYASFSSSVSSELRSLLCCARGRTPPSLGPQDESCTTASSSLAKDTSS
Sequence of Vasopressin V1a/V2 (Homo sapiens) (P30518 whole entry, looked up): as the sequence (P30518 whole entry) above
Sequence of Vasopressin V1a/V2 (Homo sapiens) (P37288 whole entry, looked up): as the sequence (P37288 whole entry) above

Row | Compound | Ratio EC50 [1] | EC50 (Vasopressin V2 receptor [2]; read-out: EC50) [nM] | EC50 (Oxytocin receptor; read-out: EC50) [nM] | EC50 (Vasopressin V1b receptor; read-out: EC50) [nM] | Efficacy [4] [%] | Ratio EC50 (Homo sapiens [5]) | Ratio EC50 (Homo sapiens [6]) | EC50 (Vasopressin V1a receptor [7]) [nM] | EC50 (Vasopressin V1a receptor [9]) [nM] | EC50 (Oxytocin receptor; cho-k1, read-out: EC50) [nM] | EC50 (Oxytocin receptor; read-out: pEC50 (converted)) [nM] | Time (Rattus norvegicus [10]) [unitless ratio] | EC50 (Vasopressin V2 receptor [2]; hek293, read-out: EC50) [nM] | EC50 (Vasopressin V2 receptor [2]; read-out: pEC50 (converted)) [nM] | also measured
1 | CC[C@H](C)[C@@H]1NC(=O)[C@H](Cc2ccsc2)NC(=O)[C@@H](N)CSSC[C@@H](C(=O)N2CCC[C@H]2C(=O)N[C@@H](CCN)C(=O)NCC(N)=O)NC(=O)[C@H](CC(N)=O)NC(=O)[C@H](CCC(N)=O)NC1=O (H-C[3Thi]IQNCP[Dab]G-NH2; disulfide 1-6) | 320 | 200 | 30 | 50 | < 70 | 49 | 81 | 0.61 | – | – | – | – | – | – | Efficacy [3]: < 70%
2 | CC[C@H](C)[C@@H]1NC(=O)[C@H](Cc2ccccc2)NC(=O)[C@@H](N)CSSC[C@@H](C(=O)N2CCC[C@H]2C(=O)N[C@@H](CCCNC)C(=O)NCC(N)=O)NC(=O)[C@H](CC(N)=O)NC(=O)[C@H](CCC(N)=O)NC1=O (H-CFIQNCP[Orn(Me)]G-NH2; disulfide 1-6) | 500 | 130 | 16 | 74 | < 70 | 61 | 280 | 0.26 | 0.29 | – | – | – | – | – | Time (Rattus norvegicus [8]): 2.6
3 | CC[C@H](C)[C@@H]1NC(=O)[C@H](CC2CCCC2)NC(=O)[C@@H](N)CSSC[C@@H](C(=O)N2CCC[C@H]2C(=O)N[C@@H](CCN)C(=O)NCC(N)=O)NC(=O)[C@H](CC(N)=O)NC(=O)[C@H](CCC(N)=O)NC1=O (H-C[Ala(cPent)]IQNCP[Dab]G-NH2; disulfide 1-6) | 1500 | 1200 | – | 20 | – | > 12000 | 25 | 0.8 | 4.2 | > 10000 | > 10000 | 2.3 | – | – | –
4 | CCNC(=O)C[C@@H]1NC(=O)[C@H]([C@@H](C)CC)NC(=O)[C@H](Cc2ccccc2)NC(=O)[C@@H](N)CSSC[C@@H](C(=O)N2CCC[C@H]2C(=O)N[C@@H](CCN)C(=O)NCC(N)=O)NC(=O)[C@H](CC(N)=O)NC1=O (H-CFID(NHEt)NCP[Dab]G-NH2; disulfide 1-6) | 590 | 1600 | – | 21 | – | > 3700 | 7.7 | 2.7 | 4.8 | > 10000 | > 10000 | 1.3 | – | – | Efficacy (Vasopressin V2 receptor [11]): < 70%
5 | CC[C@H](C)[C@@H]1NC(=O)[C@H](Cc2ccccc2)NC(=O)[C@@H](N)CSSC[C@@H](C(=O)N2CCC[C@H]2C(=O)N[C@@H](CCCN)C(=O)NCC(N)=O)NC(=O)[C@H](CC(N)=O)NC(=O)[C@H](CC(=O)NCCCO)NC1=O (H-CFID(NH(3-hydroxypropyl))NCP[Orn]G-NH2; disulfide 1-6) | > 4700 | – | – | 19 | – | > 4700 | 9 | 2.1 | 2.7 | > 10000 | > 10000 | – | > 10000 | > 10000 | Time (Rattus norvegicus [12]): 1.7 unitless ratio
6 | CC[C@H](C)[C@@H]1NC(=O)[C@H](Cc2cnc[nH]2)NC(=O)[C@@H](N)CSSC[C@@H](C(=O)N2CCC[C@H]2C(=O)N[C@@H](CCN)C(=O)NCC(N)=O)NC(=O)[C@H](CC(N)=O)NC(=O)[C@H](CCC(N)=O)NC1=O (H-CHIQNCP[Dab]G-NH2; disulfide 1-6) | > 19 | – | – | – | – | > 19 | > 19 | 510 | – | > 10000 | > 10000 | – | > 10000 | > 10000 | Efficacy (Vasopressin V1a receptor [13]): < 70%; EC50 (Vasopressin V1b receptor; flp-in-293, read-out: EC50): > 10000 nM; EC50 (Vasopressin V1b receptor; read-out: pEC50 (converted)): > 10000 nM
